What was measured:
Format in all cases: toxicity, cell-based
Fibroblast [1] = test: Multiplex assay against human fibroblast
In short: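 Phenotypes for tubulin, mitochondrial mass and membrane permeability are expressed as per cents of healthy-nucleus cells. Cells were stained live at seeding with Hoechst33342, BioTracker Green Microtubule Cytoskeleton Dye, MitoTracker Red and Annexin V Alexa Fluor 680, then imaged after compound addition on a CQ1 microscope at 37°C and 5% CO2. Machine-learning gating in CellPathfinder separated Hoechst high-intensity objects from normal cells, divided normal cells by nuclear state (healthy, pyknosed, fragmented) and divided pyknosed cells into mitotic or apoptotic.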

U2OS = test: Incucyte cell viability with U2OS; details: human, 10 µM, compound concentration 10 uM; also: filed as whole numbers so only -1 and 0 and 1 occur
HEK-293T = test: Incucyte cell viability with HEK293T; details: human, 10 µM, compound concentration 10 uM; also: filed as whole numbers so only -1 and 0 and 1 occur
Fibroblast [2] = test: Incucyte cell viability with human fibroblast; details: 10 µM, compound concentration 10 uM; also: filed as whole numbers so only -1 and 0 and 1 occur
[3] = 12 h, 1 µM, compound concentration 1 uM, replicate 1
[4] = 12 h, 1 µM, compound concentration 1 uM, replicate 2
[5] = 12 h, 10 µM, compound concentration 10 uM, replicate 1
[6] = 12 h, 10 µM, compound concentration 10 uM, replicate 2
[7] = 24 h, 1 µM, compound concentration 1 uM, replicate 1
[8] = 24 h, 1 µM, compound concentration 1 uM, replicate 2
[9] = 24 h, 10 µM, compound concentration 10 uM, replicate 1
[10] = 24 h, 10 µM, compound concentration 10 uM, replicate 2
[11] = 0 h, replicate number 2, timepoint 0 hours
[12] = 6 h, replicate number 1, timepoint 6 hours
[13] = 12 h, replicate number 1, timepoint 12 hours
[14] = 18 h, replicate number 1, timepoint 18 hours
[15] = 18 h, replicate number 2, timepoint 18 hours
[16] = 24 h, replicate number 1, timepoint 24 hours

`CC[C@@H]1C(=O)N(C)c2cnc(Nc3ccc(C(=O)NC4CCN(C)CC4)cc3OC)nc2N1C1CCCC1` [BI-2536] was tested, and the “Population Apoptotic (%)” value (Fibroblast [1]; [3]) was 82%, the “Population Fragmented Nuclei (%)” value (Fibroblast [1]; [3]) was 37% and the “Population Healthy Nuclei (%)” value (Fibroblast [1]; [3]) was 51%. For the same compound, the “Population Hoechst High Intensity Objects (%)” value (Fibroblast [1]; [3]) was 13%, the “Population Membrane Permeable-Phenotype (%)” value (Fibroblast [1]; [3]) was 6% and the “Population Mitotic Cells (%)” value (Fibroblast [1]; [3]) was 17%. For the same compound, the “Population Normal (%)” value (Fibroblast [1]; [3]) was 86%, the “Population Pyknosed Nuclei (%)” value (Fibroblast [1]; [3]) was 11% and the “Population Tubulin-Different-Phenotype (%)” value (Fibroblast [1]; [3]) was 10%. The “Total Cell Count” value (Fibroblast [1]; [3]) was 236, the “Population Apoptotic (%)” value (Fibroblast [1]; [4]) was 100% and the “Population Fragmented Nuclei (%)” value (Fibroblast [1]; [4]) was 60%. For the same compound, the “Population Healthy Nuclei (%)” value (Fibroblast [1]; [4]) was 35%, the “Population Hoechst High Intensity Objects (%)” value (Fibroblast [1]; [4]) was 51% and the “Population Membrane Permeable-Phenotype (%)” value (Fibroblast [1]; [4]) was 0%. The “Population Mitochondria Different-Phenotype (%)” value (Fibroblast [1]; [4]) was 5%, the “Population Mitotic Cells (%)” value (Fibroblast [1]; [4]) was 0% and the “Population Normal (%)” value (Fibroblast [1]; [4]) was 48%. The “Population Pyknosed Nuclei (%)” value (Fibroblast [1]; [4]) was 4%, the “Population Tubulin-Different-Phenotype (%)” value (Fibroblast [1]; [4]) was 0% and the “Total Cell Count” value (Fibroblast [1]; [4]) was 98. For the same compound, the “Population Fragmented Nuclei (%)” value (Fibroblast [1]; [5]) was 38%, the “Population Healthy Nuclei (%)” value (Fibroblast [1]; [5]) was 50% and the “Population Hoechst High Intensity Objects (%)” value (Fibroblast [1]; [5]) was 22%. For the same compound, the “Population Membrane Permeable-Phenotype (%)” value (Fibroblast [1]; [5]) was 2%, the “Population Mitochondria Different-Phenotype (%)” value (Fibroblast [1]; [5]) was 7% and the “Population Mitotic Cells (%)” value (Fibroblast [1]; [5]) was 19%. The “Population Normal (%)” value (Fibroblast [1]; [5]) was 77%, the “Population Pyknosed Nuclei (%)” value (Fibroblast [1]; [5]) was 11% and the “Population Tubulin-Different-Phenotype (%)” value (Fibroblast [1]; [5]) was 31%. For the same compound, the “Total Cell Count” value (Fibroblast [1]; [5]) was 347, the “Population Apoptotic (%)” value (Fibroblast [1]; [6]) was 80% and the “Population Fragmented Nuclei (%)” value (Fibroblast [1]; [6]) was 50%. For the same compound, the “Population Healthy Nuclei (%)” value (Fibroblast [1]; [6]) was 41%, the “Population Hoechst High Intensity Objects (%)” value (Fibroblast [1]; [6]) was 26% and the “Population Membrane Permeable-Phenotype (%)” value (Fibroblast [1]; [6]) was 3%. The “Population Mitochondria Different-Phenotype (%)” value (Fibroblast [1]; [6]) was 25%, the “Population Mitotic Cells (%)” value (Fibroblast [1]; [6]) was 20% and the “Population Normal (%)” value (Fibroblast [1]; [6]) was 73%. The “Population Pyknosed Nuclei (%)” value (Fibroblast [1]; [6]) was 7%, the “Population Tubulin-Different-Phenotype (%)” value (Fibroblast [1]; [6]) was 62% and the “Total Cell Count” value (Fibroblast [1]; [6]) was 89. The “Population Apoptotic (%)” value (Fibroblast [1]; [7]) was 80%, the “Population Fragmented Nuclei (%)” value (Fibroblast [1]; [7]) was 33% and the “Population Healthy Nuclei (%)” value (Fibroblast [1]; [7]) was 53%. The “Population Hoechst High Intensity Objects (%)” value (Fibroblast [1]; [7]) was 18%, the “Population Membrane Permeable-Phenotype (%)” value (Fibroblast [1]; [7]) was 3% and the “Population Mitochondria Different-Phenotype (%)” value (Fibroblast [1]; [7]) was 8%. For the same compound, the “Population Mitotic Cells (%)” value (Fibroblast [1]; [7]) was 20%, the “Population Normal (%)” value (Fibroblast [1]; [7]) was 81% and the “Population Pyknosed Nuclei (%)” value (Fibroblast [1]; [7]) was 13%. For the same compound, the “Population Tubulin-Different-Phenotype (%)” value (Fibroblast [1]; [7]) was 6%, the “Total Cell Count” value (Fibroblast [1]; [7]) was 225 and the “Population Apoptotic (%)” value (Fibroblast [1]; [8]) was 100%. The “Population Fragmented Nuclei (%)” value (Fibroblast [1]; [8]) was 59%, the “Population Healthy Nuclei (%)” value (Fibroblast [1]; [8]) was 38% and the “Population Hoechst High Intensity Objects (%)” value (Fibroblast [1]; [8]) was 48%. For the same compound, the “Population Membrane Permeable-Phenotype (%)” value (Fibroblast [1]; [8]) was 5%, the “Population Mitochondria Different-Phenotype (%)” value (Fibroblast [1]; [8]) was 0% and the “Population Mitotic Cells (%)” value (Fibroblast [1]; [8]) was 0%. For the same compound, the “Population Normal (%)” value (Fibroblast [1]; [8]) was 51%, the “Population Pyknosed Nuclei (%)” value (Fibroblast [1]; [8]) was 2% and the “Population Tubulin-Different-Phenotype (%)” value (Fibroblast [1]; [8]) was 11%. For the same compound, the “Total Cell Count” value (Fibroblast [1]; [8]) was 92, the “Population Apoptotic (%)” value (Fibroblast [1]; [9]) was 75% and the “Population Fragmented Nuclei (%)” value (Fibroblast [1]; [9]) was 35%. For the same compound, the “Population Healthy Nuclei (%)” value (Fibroblast [1]; [9]) was 55%, the “Population Hoechst High Intensity Objects (%)” value (Fibroblast [1]; [9]) was 36% and the “Population Membrane Permeable-Phenotype (%)” value (Fibroblast [1]; [9]) was 1%. The “Population Mitochondria Different-Phenotype (%)” value (Fibroblast [1]; [9]) was 21%, the “Population Mitotic Cells (%)” value (Fibroblast [1]; [9]) was 25% and the “Population Normal (%)” value (Fibroblast [1]; [9]) was 63%. The “Population Pyknosed Nuclei (%)” value (Fibroblast [1]; [9]) was 10%, the “Population Tubulin-Different-Phenotype (%)” value (Fibroblast [1]; [9]) was 21% and the “Total Cell Count” value (Fibroblast [1]; [9]) was 376. For the same compound, the “Population Apoptotic (%)” value (Fibroblast [1]; [10]) was 100%, the “Population Fragmented Nuclei (%)” value (Fibroblast [1]; [10]) was 57% and the “Population Healthy Nuclei (%)” value (Fibroblast [1]; [10]) was 28%. The “Population Hoechst High Intensity Objects (%)” value (Fibroblast [1]; [10]) was 35%, the “Population Membrane Permeable-Phenotype (%)” value (Fibroblast [1]; [10]) was 0% and the “Population Mitochondria Different-Phenotype (%)” value (Fibroblast [1]; [10]) was 35%. For the same compound, the “Population Mitotic Cells (%)” value (Fibroblast [1]; [10]) was 0%, the “Population Normal (%)” value (Fibroblast [1]; [10]) was 64% and the “Population Pyknosed Nuclei (%)” value (Fibroblast [1]; [10]) was 14%. The “Population Tubulin-Different-Phenotype (%)” value (Fibroblast [1]; [10]) was 57%, the “Total Cell Count” value (Fibroblast [1]; [10]) was 76 and the “Growth Rate” value (U2OS; [11]) was 0. The “Growth Rate” value (U2OS; [12]) was 0, the “Growth Rate” value (U2OS; [13]) was 0 and the “Growth Rate” value (U2OS; [14]) was 0. The “Growth Rate” value (U2OS; [15]) was 1, the “Growth Rate” value (U2OS; [16]) was 0 and the “Growth Rate” value (U2OS; 24 h, replicate number 2, timepoint 24 hours) was 1. For the same compound, the “Growth Rate” value (HEK-293T; [11]) was 1, the “Growth Rate” value (HEK-293T; [12]) was 0 and the “Growth Rate” value (HEK-293T; [13]) was 0. For the same compound, the “Growth Rate” value (HEK-293T; [14]) was 0, the “Growth Rate” value (HEK-293T; [16]) was 0 and the “Growth Rate” value (Fibroblast [2]; 0 h, replicate number 1, timepoint 0 hours) was 0. The “Growth Rate” value (Fibroblast [2]; [13]) was 1, the “Growth Rate” value (Fibroblast [2]; [14]) was 0 and the “Growth Rate” value (Fibroblast [2]; [15]) was 1. The “Growth Rate” value (Fibroblast [2]; [16]) was 0.

— ChEMBL document CHEMBL4689842, “EUbOPEN Chemogenomics Library wave 1” (2021)
